# In ChEMBL document CHEMBL4311975, “Exploration of the antibiotic potentiating activity of indolglyoxylpolyamines” (Eur J Med Chem, 2019):
# Columns and labels:
# Staphylococcus aureus = assay: Antibacterial activity against Staphylococcus aureus ATCC 25923 assessed as growth inhibition incubated for 18 hrs by broth dilution method; assay type: functional; conditions: ATCC 25923, 18 h
# Summary of the method: (§1)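 Broth microdilution following CA-SFM recommendations. Inoculum was 10^5 CFU in Mueller-Hinton broth with two-fold serial drug dilutions. Plates were incubated 18 h at 37 °C. MIC was the lowest concentration giving complete inhibition of visible growth. Values are means, n = 3.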
# [1] = tested on: Staphylococcus intermedius; assay: Antibacterial activity against Staphylococcus intermedius 1051997 assessed as growth inhibition incubated for 18 hrs by broth dilution method; assay type: functional; conditions: Staphylococcus intermedius, 1051997, 18 h; summary of the method: as §1
# Pseudomonas aeruginosa [2] = assay: Antibacterial activity against Pseudomonas aeruginosa ATCC 27853 assessed as growth inhibition incubated for 18 hrs by broth dilution method; assay type: functional; summary of the method: as §1
# Escherichia coli = assay: Antibacterial activity against Escherichia coli ATCC 25922 assessed as growth inhibition incubated for 18 hrs by broth dilution method; assay type: functional; summary of the method: as §1
# Klebsiella pneumoniae = assay: Antibacterial activity against Klebsiella pneumoniae ATCC 700603 assessed as growth inhibition incubated for 18 hrs by resazurin dye based assay; assay type: functional
# Summary of the method: (§2)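 Overnight cultures were diluted 40-fold in MHB and grown 1.5–2 h at 37 °C to mid-log phase. Cells were added at 5×10^5 CFU/mL final to two-fold compound dilutions (0.008–32 μg/mL final), in duplicate, for 18 h at 37 °C. Resazurin (0.001% final) was added for 2 h and MIC read by eye. Means, n = 2.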
# Acinetobacter baumannii = assay: Antibacterial activity against Acinetobacter baumannii ATCC 19606 assessed as growth inhibition incubated for 18 hrs by resazurin dye based assay; assay type: functional; conditions: ATCC 19606 = CIP 70.34 = JCM 6841, 18 h; summary of the method: as §2
# Candida albicans = assay: Antifungal activity against Candida albicans ATCC 90028 assessed as growth inhibition incubated for 36 hrs by resazurin dye based assay; assay type: functional; conditions: ATCC 90028, 36 h
# Summary of the method: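 Yeast was grown 3 days on YPD agar at 30 °C. Colonies were suspended and diluted in YNB broth to 2.5×10^3 CFU/mL, then added to two-fold compound dilutions (0.008–32 μg/mL final), in duplicate. Plates stood 36 h at 35 °C without shaking. Means, n = 2.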
# Cryptococcus neoformans = assay: Antifungal activity against Cryptococcus neoformans ATCC 208821 assessed as growth inhibition incubated for 36 hrs by resazurin dye based assay; assay type: functional; conditions: ATCC 208821, 36 h
# Summary of the method: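 Cryptococcus was grown 3 days on YPD agar at 30 °C, suspended, and diluted in YNB broth to 2.5×10^3 CFU/mL. Cells were exposed to 0.008–32 μg/mL compound (final), in duplicate, for 36 h at 35 °C without shaking. Resazurin (0.006% final) was added for a further 3 h. MIC was read from absorbance at OD570–600. Means, n = 2.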
# Pseudomonas aeruginosa [3] = assay: Potentiation of doxycycline-induced antibacterial activity against Pseudomonas aeruginosa ATCC 27853 assessed as concentration required to restore 2 ug/ml doxycycline activity measured after 18 hrs; assay type: functional
# Summary of the method: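 Inoculum was 5×10^5 CFU in MHB with two-fold serial dilutions of adjuvant plus fixed doxycycline at 2 μg/mL. […] Repeated independently in triplicate.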
# L6 = assay: Cytotoxicity against rat L6 cells measured after 72 hrs by alamar blue assay; assay type: cell-based; conditions: L6, 72 h
# Summary of the method: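 Rat L6 myoblasts, 4×10^4/well in RPMI 1640 with L-glutamine and 10% FBS, received seven 3-fold dilutions (90 to 0.123 μg/mL) for 72 h. Alamar Blue was added for 2 h and fluorescence read at ex 536/em 588 nm. Podophyllotoxin served as reference. Means, n = 2.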
# [4] = Cytotoxicity against human HEK293 cells measured after 20 hrs by resazurin dye based fluorescence assay; assay type: cell-based
# Summary of the method: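 HEK293 cells, 5,000/well in DMEM with 10% FBS, were exposed to compound for 20 h at 37 °C, 5% CO2. Resazurin (100 μM final) was added for 3 h, then fluorescence read at ex 560/em 590. Signal was normalised to tamoxifen (74 μg/mL, 0%) and untreated growth (100%), and CC50 came from dose-response fitting. Top dose 32 μg/mL. Means, n = 2.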
# [5] = Hemolytic activity against Sprague-Dawley rat RBC assessed as release of hemoglobin at 50 uM incubated for 1 hr relative to control; assay type: ADME, cell-based, Erythrocyte; conditions: red blood cells (erythrocytes), read-out: Activity
# Summary of the method: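 Fresh Sprague-Dawley rat erythrocytes were washed in saline and resuspended at 2% v/v. Cells were incubated with compound in DMSO/PBS for 1 h at 37 °C, then centrifuged at 200 g, and supernatant absorbance read at 540 nm. Results were normalised to DMSO/PBS (0%) and 0.1% Triton X-100 (100%). Single-point testing used 50 μM; HC50 came from 10-point curves. Means of three experiments.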
# [6] = Klebsiella pneumoniae, 700603, 18 h
compound,measurement,setting,value
O=C(NCCCNCCCCNCCCNC(=O)C(=O)c1c[nH]c2cc(C(F)(F)F)ccc12)C(=O)c1c[nH]c2cc(C(F)(F)F)ccc12.O=C(O)C(F)(F)F.O=C(O)C(F)(F)F,MIC,Staphylococcus aureus,50 µM
same,MIC,[1],50 µM
same,MIC,"Pseudomonas aeruginosa [2]; ATCC 27853, 18 h",200 µM
same,MIC,"Escherichia coli; ATCC 25922, 18 h",100 µM
same,MIC,Klebsiella pneumoniae; [6],35.2 µM
same,MIC,Acinetobacter baumannii,> 35.2 µM
same,MIC,Candida albicans,35.2 µM
same,MIC,Cryptococcus neoformans,4.4 µM
same,Activity,Pseudomonas aeruginosa [3],100 µM
same,IC50,L6,31.4 µM
same,CC50 at 20 h,[4],3.36 µM
same,"hemolysis at 1 h, 50 µM",[5],3.2%
CN[C@@H]1[C@H](O[C@H]2[C@H](O[C@H]3[C@H](O)[C@@H](O)[C@H](N=C(N)N)[C@@H](O)[C@@H]3N=C(N)N)O[C@@H](C)[C@]2(O)C=O)O[C@@H](CO)[C@H](O)[C@H]1O [STREPTOMYCIN],MIC,Staphylococcus aureus,21.5 µM
same,MIC,[1],10.7 µM
same,MIC,"Pseudomonas aeruginosa [2]; ATCC 27853, 18 h",21.5 µM
same,MIC,"Escherichia coli; ATCC 25922, 18 h",21.5 µM
N#Cc1ccc2[nH]cc(C(=O)C(=O)NCCCNCCCCNCCCNC(=O)C(=O)c3c[nH]c4ccc(C#N)cc34)c2c1.O=C(O)C(F)(F)F.O=C(O)C(F)(F)F,MIC,Staphylococcus aureus,100 µM
same,MIC,[1],> 200 µM
same,MIC,"Pseudomonas aeruginosa [2]; ATCC 27853, 18 h",> 200 µM
same,MIC,"Escherichia coli; ATCC 25922, 18 h",> 200 µM
same,MIC,Klebsiella pneumoniae; [6],> 38.9 µM
same,MIC,Acinetobacter baumannii,> 38.9 µM
same,MIC,Candida albicans,> 38.9 µM
same,MIC,Cryptococcus neoformans,38.9 µM
same,Activity,Pseudomonas aeruginosa [3],50 µM
same,IC50,L6,37.1 µM
same,CC50 at 20 h,[4],> 38.9 µM
same,"hemolysis at 1 h, 50 µM",[5],0%
Cc1ccc2[nH]cc(C(=O)C(=O)NCCCNCCCCNCCCNC(=O)C(=O)c3c[nH]c4ccc(C)cc34)c2c1.O=C(O)C(F)(F)F.O=C(O)C(F)(F)F,MIC,Staphylococcus aureus,25 µM
same,MIC,[1],> 200 µM
same,MIC,"Pseudomonas aeruginosa [2]; ATCC 27853, 18 h",100 µM
same,MIC,"Escherichia coli; ATCC 25922, 18 h",200 µM
same,MIC,Klebsiella pneumoniae; [6],> 40 µM
same,MIC,Acinetobacter baumannii,> 40 µM
same,MIC,Candida albicans,> 40 µM
same,MIC,Cryptococcus neoformans,10 µM
same,Activity,Pseudomonas aeruginosa [3],6.25 µM
same,IC50,L6,63.8 µM
same,CC50 at 20 h,[4],> 40 µM
same,"hemolysis at 1 h, 50 µM",[5],0.3%
O=C(NCCCNCCCCNCCCNC(=O)C(=O)c1c[nH]c2ccccc12)C(=O)c1c[nH]c2ccccc12,MIC,Staphylococcus aureus,> 100 µM
same,MIC,[1],> 100 µM
same,MIC,"Pseudomonas aeruginosa [2]; ATCC 27853, 18 h",> 100 µM
same,MIC,"Escherichia coli; ATCC 25922, 18 h",> 100 µM
same,MIC,Klebsiella pneumoniae; [6],> 41.4 µM
same,MIC,Acinetobacter baumannii,> 41.4 µM
same,MIC,Candida albicans,> 41.4 µM
same,MIC,Cryptococcus neoformans,10.3 µM
same,Activity,Pseudomonas aeruginosa [3],>50 µM
same,IC50,L6,60 µM
same,CC50 at 20 h,[4],> 41.5 µM
same,"hemolysis at 1 h, 50 µM",[5],0%
COc1ccc2c(C(=O)C(=O)NCCCNCCCCNCCCNC(=O)C(=O)c3c[nH]c4cc(OC)ccc34)c[nH]c2c1,MIC,Staphylococcus aureus,> 100 µM
same,MIC,[1],> 100 µM
same,MIC,"Pseudomonas aeruginosa [2]; ATCC 27853, 18 h",> 100 µM
same,MIC,"Escherichia coli; ATCC 25922, 18 h",> 100 µM
same,MIC,Klebsiella pneumoniae; [6],> 38.4 µM
same,MIC,Acinetobacter baumannii,> 38.4 µM
same,MIC,Candida albicans,> 38.4 µM
same,MIC,Cryptococcus neoformans,19.2 µM
same,Activity,Pseudomonas aeruginosa [3],50 µM
same,IC50,L6,54 µM
same,CC50 at 20 h,[4],> 38.4 µM
same,"hemolysis at 1 h, 50 µM",[5],0%
N#Cc1ccc2c(C(=O)C(=O)NCCCNCCCCNCCCNC(=O)C(=O)c3c[nH]c4cc(C#N)ccc34)c[nH]c2c1.O=C(O)C(F)(F)F.O=C(O)C(F)(F)F,MIC,Staphylococcus aureus,100 µM
same,MIC,[1],25 µM
same,MIC,"Pseudomonas aeruginosa [2]; ATCC 27853, 18 h",> 200 µM
same,MIC,"Escherichia coli; ATCC 25922, 18 h",200 µM
same,MIC,Klebsiella pneumoniae; [6],> 38.9 µM
same,MIC,Acinetobacter baumannii,> 38.9 µM
same,MIC,Candida albicans,> 38.9 µM
same,MIC,Cryptococcus neoformans,38.9 µM
same,Activity,Pseudomonas aeruginosa [3],50 µM
same,IC50,L6,46.9 µM
same,CC50 at 20 h,[4],> 38.9 µM
same,"hemolysis at 1 h, 50 µM",[5],0%
O=C(NCCCNCCCCNCCCNC(=O)C(=O)c1c[nH]c2ccc(F)cc12)C(=O)c1c[nH]c2ccc(F)cc12.O=C(O)C(F)(F)F.O=C(O)C(F)(F)F,MIC,Staphylococcus aureus,25 µM
same,MIC,[1],50 µM
same,MIC,"Pseudomonas aeruginosa [2]; ATCC 27853, 18 h",200 µM
same,MIC,"Escherichia coli; ATCC 25922, 18 h",200 µM
same,MIC,Klebsiella pneumoniae; [6],> 39.6 µM
same,MIC,Acinetobacter baumannii,> 39.6 µM
same,MIC,Candida albicans,> 39.6 µM
same,MIC,Cryptococcus neoformans,9.9 µM
same,Activity,Pseudomonas aeruginosa [3],12.5 µM
same,IC50,L6,71.1 µM
same,CC50 at 20 h,[4],> 39.6 µM
same,"hemolysis at 1 h, 50 µM",[5],0%
O=C(NCCCNCCCCNCCCNC(=O)C(=O)c1c[nH]c2c(Cl)cccc12)C(=O)c1c[nH]c2c(Cl)cccc12.O=C(O)C(F)(F)F.O=C(O)C(F)(F)F,MIC,Staphylococcus aureus,50 µM
same,MIC,"Pseudomonas aeruginosa [2]; ATCC 27853, 18 h",200 µM
same,MIC,"Escherichia coli; ATCC 25922, 18 h",200 µM
same,MIC,Klebsiella pneumoniae; [6],> 38.1 µM
same,MIC,Acinetobacter baumannii,> 38.1 µM
same,MIC,Candida albicans,> 38.1 µM
same,MIC,Cryptococcus neoformans,19.1 µM
same,Activity,Pseudomonas aeruginosa [3],25 µM
same,IC50,L6,7.47 µM
same,CC50 at 20 h,[4],31.6 µM
same,"hemolysis at 1 h, 50 µM",[5],1.1%
OC(Cn1cncn1)(Cn1cncn1)c1ccc(F)cc1F [FLUCONAZOLE],MIC,Candida albicans,0.125 µg/mL
same,MIC,Cryptococcus neoformans,8 µg/mL
O=C(NCCCNCCCCNCCCNC(=O)C(=O)c1c[nH]c2cccc(F)c12)C(=O)c1c[nH]c2cccc(F)c12,MIC,Staphylococcus aureus,> 70 µM
same,MIC,[1],35 µM
same,MIC,"Pseudomonas aeruginosa [2]; ATCC 27853, 18 h",140 µM
same,MIC,"Escherichia coli; ATCC 25922, 18 h",100 µM
same,MIC,Klebsiella pneumoniae; [6],> 55.1 µM
same,MIC,Acinetobacter baumannii,> 55.1 µM
same,MIC,Candida albicans,> 55.1 µM
same,MIC,Cryptococcus neoformans,> 55.1 µM
same,Activity,Pseudomonas aeruginosa [3],35 µM
same,IC50,L6,167 µM
same,CC50 at 20 h,[4],> 55 µM
same,"hemolysis at 1 h, 50 µM",[5],0.3%
COc1cc([C@@H]2c3cc4c(cc3[C@H](O)[C@H]3COC(=O)[C@H]23)OCO4)cc(OC)c1OC [PODOFILOX],IC50,L6,0.018 µM
O=C(NCCCNCCCCNCCCNC(=O)C(=O)c1c[nH]c2ccc(Cl)cc12)C(=O)c1c[nH]c2ccc(Cl)cc12.O=C(O)C(F)(F)F.O=C(O)C(F)(F)F,MIC,Staphylococcus aureus,> 200 µM
same,MIC,"Pseudomonas aeruginosa [2]; ATCC 27853, 18 h",> 100 µM
same,MIC,"Escherichia coli; ATCC 25922, 18 h",> 200 µM
same,MIC,Klebsiella pneumoniae; [6],> 38 µM
same,MIC,Acinetobacter baumannii,> 38 µM
same,MIC,Candida albicans,38 µM
same,MIC,Cryptococcus neoformans,> 38 µM
same,Activity,Pseudomonas aeruginosa [3],14.9 µM
same,IC50,L6,19.8 µM
same,CC50 at 20 h,[4],4.73 µM
same,"hemolysis at 1 h, 50 µM",[5],0%
COLISTIN,MIC,Pseudomonas aeruginosa [2],1 µM
same,MIC,Escherichia coli,2 µM
same,MIC,Klebsiella pneumoniae,0.25 µg/mL
